The subject of test [1] is Trypanosoma brucei brucei. Kind of test: Antitrypanosomal activity against bloodstream-form Trypanosoma brucei brucei 427 after 72 hrs. It counts as functional, organism-based. The settings on record: Trypanosoma brucei, 427, 72 h. Put shortly: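 HMI-9 with 10% FBS, 10% Serum Plus and pen/strep; log-phase parasites at final 1.0 × 10^5/mL, 0.4% DMSO. Serially diluted compound, 72 h at 37 °C, 5% CO2, then resazurin for 2-4 h more. Fluorescence read at ex 544/em 590 nm. Triplicates averaged, IC50 from sigmoidal dose-response fit; suramin and pentamidine as positive controls.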

Test [2] can be described thus: Inhibition of Trypanosoma brucei TREU927 Leucyl-tRNA Synthetase expressed in Escherichia coli BL21 (DE3)-RIPL using [14C]Leu by scintillation counting. Put shortly: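 Compound preincubated 20 min at 37 °C without ATP, then started with 4 mM ATP. After 15 min, TCA-precipitated on filters. Nine-point IC50 curves, sigmoidal fit, reference inhibitor per batch.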
Test [3] deals with L929. Kind of test: Cytotoxicity against mouse L929 cells after 72 hrs. The settings on record: L929, 72 h. The class given is cell-based. Put shortly: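 Fibroblasts grown in D-MEM with 10% FBS and pen/strep, kept subconfluent. Seeded from 1 × 10^4/mL suspension, attached overnight, medium replaced, serially diluted compound added from DMSO. Exposure 72 h at 37 °C, 5% CO2. Resazurin added for 3-4 h more, fluorescence read at ex 544/em 590 nm.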

Structures are written as SMILES.

On to `Cc1ccc(C(=O)Nc2ccc(S(=O)(=O)O)c3cc(S(=O)(=O)O)cc(S(=O)(=O)O)c23)cc1NC(=O)c1cccc(NC(=O)Nc2cccc(C(=O)Nc3cc(C(=O)Nc4ccc(S(=O)(=O)O)c5cc(S(=O)(=O)O)cc(S(=O)(=O)O)c45)ccc3C)c2)c1` [SURAMIN], for which the IC50 in test [1] stood at 0.005 µM.

`CC(C)(C)OC(=O)NCCOc1ccc2c(c1)B(O)OC2` returned an IC50 in test [2] greater than 100 µM.

For the molecule `CCOC(=O)C(C)(C)Oc1ccc2c(c1)B(O)OC2`, the half-maximal inhibitory concentration (IC50) in test [2] is 2.1 µM; in test [3] it was greater than 10 mg/L; in test [1] it was 5.49 µM.

In turn, `OB1OCc2ccc(OCC3CCCCC3)cc21` gave an IC50 in test [2] greater than 100 µM.

`COC(=O)COc1ccc2c(c1)B(O)OC2`: the IC50 in test [2] is 3.6 µM; in test [3], greater than 10 mg/L; in test [1], 1.22 µM.

In test [2], `CCOC(=O)/C=C/c1ccc2c(c1)B(O)OC2` gave an IC50 of 578 µM.

In test [2], `OCCCc1ccc2c(c1)B(O)OC2` showed a half-maximal inhibitory concentration (IC50) of 688 µM.

Consider `CC(C)CC(=O)COc1ccc2c(c1)B(O)OC2`, for which the IC50 in test [2] was determined as 67.6 µM.

In the case of `CCC(Oc1ccc2c(c1)B(O)OC2)C(C)=O` (stereo not drawn), the values for the half-maximal inhibitory concentration (IC50) in test [2], in test [3] and in test [1] were 3.5 µM, greater than 10 mg/L and 3.76 µM, respectively.

In turn, `CCCC(=O)COc1ccc2c(c1)B(O)OC2` registered an IC50 in test [2] of 30.8 µM.

Turning to `COCCOc1ccc2c(c1)B(O)OC2`, in test [2], the IC50 was greater than 100 µM.

Take `CCC(O)C(C)Oc1ccc2c(c1)B(O)OC2` (stereo not drawn): the 50% inhibitory concentration (IC50) in test [2] was greater than 100 µM.

In turn, `CCOC(=O)C(Oc1ccc2c(c1)B(O)OC2)c1ccccc1` (stereo not drawn) had an IC50 in test [2] of 41.7 µM.

For `N=C(N)c1ccc(OCCCCCOc2ccc(C(=N)N)cc2)cc1` [PENTAMIDINE], in test [1], it took 0.026 µM to reach half-maximal inhibition (IC50).

In turn, `OB1OCc2ccccc21` [BENZOXABOROLE] yielded a 50% inhibitory concentration (IC50) in test [2] of 22.1 µM.

In the case of `OCCCc1cccc2c1B(O)OC2`, half-maximal inhibition in test [2] (IC50) was put at 541 µM.

Regarding `CC(C)(C)OC(=O)COc1ccc2c(c1)B(O)OC2`, the IC50 in test [2] is 7.4 µM; in test [3] it was greater than 10 mg/L; in test [1] it was 2.61 µM.

As to `OB1OCc2ccc(OCc3ccccc3F)cc21`, the midpoint of inhibition in test [2], the IC50, lay at 25.6 µM.

In turn, `CCCC(Oc1ccc2c(c1)B(O)OC2)C(C)=O` (stereo not drawn) had an IC50 in test [2] of 31.4 µM.

In test [2], `O=C(/C=C/c1ccc2c(c1)B(O)OC2)c1ccccc1` registered an IC50 of 209 µM.

In test [2], `OB1OCc2ccc(OCc3ccccc3)cc21` showed an IC50 of 30.6 µM.

`CCOC(=O)C(C)Oc1ccc2c(c1)B(O)OC2` (stereo not drawn): the values for the half-inhibitory concentration (IC50) in test [2], in test [3] and in test [1] were 2.8 µM, greater than 10 mg/L and 3 µM, respectively.

On to `CCOC(=O)C(CC)Oc1ccc2c(c1)B(O)OC2` (stereo not drawn), for which the IC50 in test [2] is 1.6 µM; in test [3], greater than 10 mg/L; in test [1] it was 11.3 µM.

In test [2], `O=C(NC1CCCCC1)Oc1ccc2c(c1)B(O)OC2` gave a 50% inhibitory concentration (IC50) of 32.3 µM.

In the case of `CC(=O)C(C)(C)Oc1ccc2c(c1)B(O)OC2`, the IC50 in test [2] is 5 µM; in test [3], greater than 10 mg/L; in test [1], 0.37 µM.

`CCOC(=O)CCc1cccc2c1B(O)OC2`: the half-maximal inhibitory concentration (IC50) in test [2] is greater than 1000 µM.

In the case of `CCC(=O)C(C)Oc1ccc2c(c1)B(O)OC2` (stereo not drawn), the concentration for half-maximal inhibition (IC50) in test [2] is 2.5 µM; in test [3] it was greater than 10 mg/L; in test [1] it was 8.25 µM.

As to `CCOC(=O)COc1ccc2c(c1)B(O)OC2`, the concentration for half-maximal inhibition (IC50) is 3.5 µM in test [2], greater than 10 mg/L in test [3] and 0.72 µM in test [1].

In test [2], `OB1OCc2ccc(OCc3ccccn3)cc21` came in with a half-maximal inhibitory concentration (IC50) greater than 100 µM.

Turning to `CC(=O)C(C)Oc1ccc2c(c1)B(O)OC2` (stereo not drawn), the IC50 is 3.8 µM in test [2], greater than 10 mg/L in test [3] and 2.09 µM in test [1].

As to `CCNC(=O)COc1ccc2c(c1)B(O)OC2`, the half-inhibitory concentration (IC50) in test [2] is 77.7 µM.

Consider `CCOc1ccc2c(c1)B(O)OC2`, for which, in test [2], the IC50 was determined as 13 µM.

For `CC(C)Oc1ccc2c(c1)B(O)OC2`, the IC50 in test [2] was 15.8 µM.

Consider `CC(=O)C(Oc1ccc2c(c1)B(O)OC2)C(C)C` (stereo not drawn), for which the half-inhibitory concentration (IC50) in test [2] is 4.5 µM; in test [3], greater than 10 mg/L; in test [1], 2.74 µM.

Turning to `O=C(O)COc1ccc2c(c1)B(O)OC2`, the IC50 in test [2] was greater than 100 µM.

In turn, `CCOC(=O)/C=C/c1cccc2c1B(O)OC2` had a concentration for half-maximal inhibition (IC50) in test [2] greater than 1000 µM.

On to `OB1OCc2ccc(Oc3ccc4ccccc4n3)cc21`, for which the IC50 in test [2] came to 63 µM.

The molecule `CCOC(=O)CCc1ccc2c(c1)B(O)OC2` yielded an IC50 in test [2] of 16.7 µM.

Regarding `O=CCOc1ccc2c(c1)B(O)OC2`, the half-maximal inhibitory concentration (IC50) in test [2] was greater than 100 µM.

`O=C(Nc1ccccc1)Oc1ccc2c(c1)B(O)OC2`: the IC50 in test [2] was 43.1 µM.

Regarding `CCC(=O)COc1ccc2c(c1)B(O)OC2`, half-maximal inhibition in test [2] (IC50) was put at 27.2 µM.

In test [2], `COC(COc1ccc2c(c1)B(O)OC2)OC` came in with a 50% inhibitory concentration (IC50) of 71.3 µM.

On to `CCCOc1ccc2c(c1)B(O)OC2`, for which, in test [2], the IC50 was 30.9 µM.

Molecule `CCCCOc1ccc2c(c1)B(O)OC2` displayed an IC50 in test [2] of 54.3 µM.

`CC(C)(C)NC(=O)COc1ccc2c(c1)B(O)OC2` displayed an IC50 in test [2] greater than 100 µM.

Regarding `OB1OCc2ccc(O)cc21`, the IC50 in test [2] came to 30.9 µM.

In the case of `O=C(/C=C/c1cccc2c1B(O)OC2)c1ccccc1`, the 50% inhibitory concentration (IC50) in test [2] is 412 µM.

As for `CCCC(=O)C(CC)Oc1ccc2c(c1)B(O)OC2` (stereo not drawn), the figures for the 50% inhibitory concentration (IC50) in test [2], in test [3] and in test [1] were 2.9 µM, greater than 10 mg/L and 12.9 µM, respectively.

In test [2], `O=C1c2ccccc2C(=O)N1CCCOc1ccc2c(c1)B(O)OC2` showed a half-maximal inhibitory concentration (IC50) greater than 100 µM.

The term IC50 denotes the point on the concentration scale where inhibition reaches its midpoint.

These data come from ChEMBL document CHEMBL1687919, “Design, synthesis, and structure-activity relationship of Trypanosoma brucei leucyl-tRNA synthetase inhibitors as antitrypanosomal agents” (J Med Chem, 2011).
